# Laboratory results taken from the array DNA melting data of Ke et al. (doi:10.1101/2024.01.08.574731).
# Tests used:
# [1] = folding enthalpy; higher = less favourable; fluorescence melt of hairpins on a sequencing array, two-state fit; settings: sodium 0.088 M
# Procedure, shortened: (§1)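 With Cy3 and quencher oligos annealed, library hairpins on a sequenced MiSeq flow cell were imaged for Cy3 fluorescence in 50 mM Na-HEPES pH 8.0, 25 mM NaCl, in 2.5 °C steps up to 60 °C. Melting temperature and folding enthalpy were derived from bootstrapped two-state fits of signals normalised to pre-quench Cy3 and to control constructs. Four replicates were combined by inverse variance, with fitted temperatures raised by 9.35 °C to match UV melts.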
# [2] = melting temperature; fluorescence melt of hairpins on a sequencing array, two-state fit, raised by 9.35 °C to match UV melts; settings: sodium 0.088 M
# Procedure, shortened: as §1
sequence,measurement,setting,value
GCGTTAGTACGC ((((....)))),folding enthalpy,[1],-19.8 kcal/mol
same,Tm,[2],51.1 °C
GCAGTAGGAAACTACCAC (..((((....))))..),folding enthalpy,[1],-6.77 kcal/mol
same,Tm,[2],19.6 °C
GTGTACGAAAGTATCCAC ((((((....)))..))),folding enthalpy,[1],-18.3 kcal/mol
same,Tm,[2],26.4 °C
TCAACGAAAGTTGA (((((....))))),folding enthalpy,[1],-17.5 kcal/mol
same,Tm,[2],52 °C
GTATGCGAAAGCAGGTAC ((((((....)))..))),folding enthalpy,[1],-13.2 kcal/mol
same,Tm,[2],30 °C
GATTGACGAAAGTCCATC (((.(((....))).))),folding enthalpy,[1],-23 kcal/mol
same,Tm,[2],39.3 °C
CGATGGAAACATCG (((((....))))),folding enthalpy,[1],-23.9 kcal/mol
same,Tm,[2],52.6 °C
GGAAGACGAAAGTCCTCC (((.(((....))).))),folding enthalpy,[1],-21.4 kcal/mol
same,Tm,[2],43 °C
GCATACGAAAGTATCTGC ((((((....)))..))),folding enthalpy,[1],-15.5 kcal/mol
same,Tm,[2],37.9 °C
GTCGTAGCGAAAGCTGAC (((..(((....)))))),folding enthalpy,[1],-19.6 kcal/mol
same,Tm,[2],46.3 °C
GCAACTGGAAACAGCTGC (((.(((....))).))),folding enthalpy,[1],-35.8 kcal/mol
same,Tm,[2],46.2 °C
GGGTGTTCGAAAGAACCC (((..(((....)))))),folding enthalpy,[1],-16.7 kcal/mol
same,Tm,[2],52 °C
GCACGCACGAAAGTGTGC (((..(((....)))))),folding enthalpy,[1],-23.2 kcal/mol
same,Tm,[2],52.6 °C
GCTCGCGAAAGCGAGAGC ((((((....)))..))),folding enthalpy,[1],-9.87 kcal/mol
same,Tm,[2],66.7 °C
GGCCAGCGAAAGCTAGCC (((.(((....))).))),folding enthalpy,[1],-29.6 kcal/mol
same,Tm,[2],56.4 °C
GCGTCCGGAAACGGGTGC ((..(((....)))..)),folding enthalpy,[1],-30.8 kcal/mol
same,Tm,[2],51.2 °C
GCTCCGCGAAAGCGATGC ((..(((....)))..)),folding enthalpy,[1],-13.3 kcal/mol
same,Tm,[2],40.8 °C
GGTAGCGGAAACGTTACC ((((.((....)).)))),folding enthalpy,[1],-32.4 kcal/mol
same,Tm,[2],50.4 °C
GGGTCACGAAAGTGCCCC (((.(((....))).))),folding enthalpy,[1],-27.4 kcal/mol
same,Tm,[2],63 °C
GATCTACTAGTAGATC ((((((....)))))),folding enthalpy,[1],-46.8 kcal/mol
same,Tm,[2],51.7 °C
GTAGCGCGAAAGCGTTAC (((.(((....))).))),folding enthalpy,[1],-23.1 kcal/mol
same,Tm,[2],58.3 °C
GAGGCCGAAAGGCGCTC ((((((....))).))),folding enthalpy,[1],-13.8 kcal/mol
same,Tm,[2],57 °C
GTTACAGGAAACTGCAAC (((.(((....))).))),folding enthalpy,[1],-23.4 kcal/mol
same,Tm,[2],35.8 °C
GCAATTCGAAAGAATGC (((.(((....)))))),folding enthalpy,[1],-29.3 kcal/mol
same,Tm,[2],48.1 °C
GGATGGGGAAACCCATTC (.(((((....))))).),folding enthalpy,[1],-22 kcal/mol
same,Tm,[2],47.5 °C
GATCTAATATAGATC ((((((...)))))),folding enthalpy,[1],-28.6 kcal/mol
same,Tm,[2],38.8 °C
GATCCGTGTACGGATC ((((((....)))))),folding enthalpy,[1],-45 kcal/mol
same,Tm,[2],63.6 °C
TAGCTGAAAAGCTA (((((....))))),folding enthalpy,[1],-14.6 kcal/mol
same,Tm,[2],46.9 °C
GAGTACGAAAGTAAACTC ((((((....)))..))),folding enthalpy,[1],-26.2 kcal/mol
same,Tm,[2],35.9 °C
GTAAGTCGAAAGACGTAC (((.(((....))).))),folding enthalpy,[1],-15.2 kcal/mol
same,Tm,[2],47.1 °C
GCCAGGCGAAAGCCCGGC (((.(((....))).))),folding enthalpy,[1],-24.5 kcal/mol
same,Tm,[2],66.2 °C
CGCGGACAAATCCGCG ((((((....)))))),folding enthalpy,[1],-40.8 kcal/mol
same,Tm,[2],60.9 °C
GATCATTACATGATC ((((((...)))))),folding enthalpy,[1],-33.8 kcal/mol
same,Tm,[2],50.2 °C
GATCGACTCTTCGATC ((((((....)))))),folding enthalpy,[1],-39.5 kcal/mol
same,Tm,[2],52.7 °C
GCTATTTCGAAAGAAAGC (((..(((....)))))),folding enthalpy,[1],-12.5 kcal/mol
same,Tm,[2],28.3 °C
GTTCACCGAAAGGTAAC (((.(((....)))))),folding enthalpy,[1],-16.3 kcal/mol
same,Tm,[2],36.3 °C
GGCGAAGGAAACCTCGCC (((((.(....).))))),folding enthalpy,[1],-46.7 kcal/mol
same,Tm,[2],55.3 °C
CGCGGACCACTCCGCG ((((((....)))))),folding enthalpy,[1],-32.7 kcal/mol
same,Tm,[2],64 °C
GATCGGATACCCGATC ((((((....)))))),folding enthalpy,[1],-40.3 kcal/mol
same,Tm,[2],56.6 °C
GATCACAGCAGTGATC ((((((....)))))),folding enthalpy,[1],-40.3 kcal/mol
same,Tm,[2],59.5 °C
GGTCCCGGAAACGAGACC ((((.((....)).)))),folding enthalpy,[1],-32 kcal/mol
same,Tm,[2],49.6 °C
CAACCCGAAAGGCTTG (((.((....)).))),folding enthalpy,[1],-16 kcal/mol
same,Tm,[2],30.2 °C
GATCATGAGAATGATC ((((((....)))))),folding enthalpy,[1],-36.5 kcal/mol
same,Tm,[2],49.7 °C
GCTCGGCGAAAGCCCGGC ((..(((....)))..)),folding enthalpy,[1],-7.98 kcal/mol
same,Tm,[2],56.9 °C
GGGTCAGGAAACTGACTC (.(((((....))))).),folding enthalpy,[1],-30.7 kcal/mol
same,Tm,[2],51.8 °C
GCCCCCGGAAACGGGGAC (.(((((....))))).),folding enthalpy,[1],-11.4 kcal/mol
same,Tm,[2],53.2 °C
